# Test results: ChEMBL document CHEMBL3124793, “Discovery of spirofused piperazine and diazepane amides as selective histamine-3 antagonists with in vivo efficacy in a mouse model of cognition” (J Med Chem, 2014)
# Activity calls are given as the source filed them. The calls are words filed in the database; no cut-off is given here.
# Columns and labels:
# [1] = Octanol-water partition coefficient, log D of the compound by shake flask HPLC analysis; format: physicochemical
# How it was run: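 logD between octanol and water by shake-flask with HPLC analysis.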
# Histamine H3 receptor [2] = target: T1, Histamine H3 receptor (Homo sapiens, UniProt Q9Y5N1); assay: Antagonist activity at human histamine H3 receptor long form expressed in CHOK1 cells assessed as inhibition of R-alpha-methylhistamine-induced [35S]GTPgammaS binding after 3 hrs by scintillation proximity assay; format: functional, cell-based, CHO-K1
# T1 sequence (Q9Y5N1 whole entry): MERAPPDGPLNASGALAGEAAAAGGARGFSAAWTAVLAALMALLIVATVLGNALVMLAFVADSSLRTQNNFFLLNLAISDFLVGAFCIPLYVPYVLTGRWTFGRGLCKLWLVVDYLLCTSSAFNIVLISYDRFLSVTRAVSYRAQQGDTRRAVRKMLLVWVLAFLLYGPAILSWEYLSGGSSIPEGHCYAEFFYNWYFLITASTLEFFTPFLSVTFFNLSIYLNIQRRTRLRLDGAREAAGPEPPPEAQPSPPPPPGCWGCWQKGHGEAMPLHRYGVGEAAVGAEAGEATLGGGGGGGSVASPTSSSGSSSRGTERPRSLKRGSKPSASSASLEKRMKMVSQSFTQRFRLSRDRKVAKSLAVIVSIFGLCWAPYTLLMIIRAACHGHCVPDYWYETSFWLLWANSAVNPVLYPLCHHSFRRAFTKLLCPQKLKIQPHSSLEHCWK
# How it was run: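 Membranes from CHO-K1 cells stably expressing human H3R long form (445 aa) incubated 3 h with test compound, 25 nM R-α-methylhistamine, 10 μM GDP, 0.2 nM [35S]GTPγS and WGA PVT SPA beads; bead-bound [35S]GTPγS counted by scintillation. Average of n > 2, standard error <20%.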
# [3] = target: Voltage-gated inwardly rectifying potassium channel KCNH2 (Homo sapiens, UniProt Q12809); assay: Inhibition of human ERG expressed in CHOK1 cells by electrophysiological analysis
# Sequence of Voltage-gated inwardly rectifying potassium channel KCNH2 (Q12809 whole entry): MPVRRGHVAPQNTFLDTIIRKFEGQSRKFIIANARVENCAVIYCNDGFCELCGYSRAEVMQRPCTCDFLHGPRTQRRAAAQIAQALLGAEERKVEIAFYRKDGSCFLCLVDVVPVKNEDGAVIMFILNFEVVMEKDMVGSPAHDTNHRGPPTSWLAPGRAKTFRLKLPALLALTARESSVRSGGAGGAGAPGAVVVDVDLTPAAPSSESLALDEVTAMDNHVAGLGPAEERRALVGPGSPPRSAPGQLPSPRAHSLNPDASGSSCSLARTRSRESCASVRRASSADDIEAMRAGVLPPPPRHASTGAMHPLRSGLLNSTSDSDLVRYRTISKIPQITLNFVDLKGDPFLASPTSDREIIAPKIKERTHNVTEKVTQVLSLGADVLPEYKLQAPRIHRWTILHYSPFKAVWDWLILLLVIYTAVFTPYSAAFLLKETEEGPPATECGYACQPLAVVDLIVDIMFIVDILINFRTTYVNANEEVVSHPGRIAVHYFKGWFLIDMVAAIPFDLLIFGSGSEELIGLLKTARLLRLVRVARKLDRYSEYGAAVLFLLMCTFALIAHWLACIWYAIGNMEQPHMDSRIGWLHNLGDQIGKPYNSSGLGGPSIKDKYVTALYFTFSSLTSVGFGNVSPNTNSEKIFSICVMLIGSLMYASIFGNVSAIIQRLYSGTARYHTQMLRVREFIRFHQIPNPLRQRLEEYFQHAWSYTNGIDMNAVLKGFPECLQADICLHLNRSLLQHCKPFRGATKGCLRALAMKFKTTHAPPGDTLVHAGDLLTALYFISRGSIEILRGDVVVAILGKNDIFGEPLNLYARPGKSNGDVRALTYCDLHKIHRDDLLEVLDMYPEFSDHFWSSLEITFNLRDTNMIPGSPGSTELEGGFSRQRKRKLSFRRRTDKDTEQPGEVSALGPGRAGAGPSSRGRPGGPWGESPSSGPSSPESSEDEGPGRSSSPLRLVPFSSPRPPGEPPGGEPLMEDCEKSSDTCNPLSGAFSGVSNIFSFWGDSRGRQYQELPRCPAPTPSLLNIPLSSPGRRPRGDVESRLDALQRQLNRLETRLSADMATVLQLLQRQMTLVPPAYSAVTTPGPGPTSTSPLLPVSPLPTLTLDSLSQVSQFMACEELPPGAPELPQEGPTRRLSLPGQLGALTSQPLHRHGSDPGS
# Histamine H3 receptor [4] = target: T1, Histamine H3 receptor; assay: Displacement of [3H]-N-alpha-methylhistamine from human histamine H3 receptor expressed in CHOK1 cells after 1.5 hrs by scintillation proximity assay; format: cell-based, CHO-K1
# How it was run: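 Human H3R-CHO-K1 membranes incubated 1.5 h with test compound and [3H]-N-α-methylhistamine in SPA format; nonspecific binding defined with 10 μM imetit; bead-bound radioligand counted. Average of n > 2, standard error <50%.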
# [5] = Apparent permeability from apical to basolateral side in MDCK cells; format: ADME, cell-based, Canis lupus familiaris; conditions: dog
# How it was run: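 MDCK monolayers; A-to-B Papp in 1 × 10⁻⁶ cm/s; efflux taken as ratio of A-to-B Papp over B-to-A Papp.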
# [6] = Half life in rat at 3.5 umol/kg, iv; format: ADME, organism-based; conditions: in vivo
# How it was run: (§1)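 IV dosing in male fasted rats, doses in μmol/kg; mean Vss, half-life and clearance derived; number of rats per compound reported.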
# [7] = Percentage unbound in human plasma; format: ADME, cell-free
# How it was run: (§2)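 Plasma protein binding in human or rat plasma, expressed as percent free.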
# [8] = Volume of distribution at steady state in rat at 3.5 umol/kg, iv; format: ADME, organism-based; conditions: in vivo, read-out: Vdss
# How it was run: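 Male fasted rats given a single IV dose. Volume of distribution taken as the mean from plasma sampling after the IV dose. Animals per compound: 1 to 7.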
# Rattus norvegicus [9] = assay: […] clearance in rat at 3.5 umol/kg, iv; format: ADME, organism-based; conditions: in vivo; how it was run: as §1
# [10] = Intrinsic clearance in rat liver microsomes; format: ADME; conditions: read-out: CLH
# [11] = Equilibrium solubility of the compound at pH 7.4; format: physicochemical; conditions: buffer
# [12] = Intrinsic clearance in human liver microsomes; format: ADME; conditions: read-out: CLH
# How it was run: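 Human liver microsomal clearance, expressed as μL/min/mg.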
# [13] = Half life in rat at 2.1 umol/kg, iv; format: ADME, organism-based; conditions: in vivo; how it was run: as §1
# [14] = Volume of distribution at steady state in rat at 2.1 umol/kg, iv; format: ADME, organism-based; conditions: in vivo, read-out: Vdss; how it was run: as §1
# Rattus norvegicus [15] = assay: […] clearance in rat at 2.1 umol/kg, iv; format: ADME, organism-based; conditions: in vivo; how it was run: as §1
# Histamine H3 receptor [16] = target: T1, Histamine H3 receptor; assay: Inverse agonist activity at human histamine H3 receptor long form expressed in CHOK1 cells assessed as reduction in [35S]GTPgammaS binding after 3 hrs by scintillation proximity assay; format: functional, cell-based; conditions: CHO-K1
# How it was run: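 Basal [35S]GTPγS binding, without agonist stimulation, to membranes expressing recombinant human H3R.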
# [17] = Percentage unbound in rat plasma; format: ADME, cell-free; how it was run: as §2
SMILES,logD [1],IC50 (Histamine H3 receptor [2]) [nM],Ki (Histamine H3 receptor [4]) [nM],further results
O=C(C1CC2(CCN(C3CCOCC3)CC2)C1)N1CCN(C2CCCCC2)CC1,0.75,1.6,,
O=C(C1CC12CCNCC2)N1CCN(C2CCCCC2)CC1 (racemic),-1,360,439,IC50 [3]: > 33000 nM
O=C(N1CCCN(C2CCC2)CC1)N1CCC2(CCCN(S(=O)(=O)c3ccccc3)C2)C1 (stereo unspecified),1.74,6.5,,IC50 [3]: > 33000 nM
O=C(C1CC2(CCN(C3CCOCC3)CC2)C1)N1CCN2CCCCC2C1 (stereo unspecified),-0.46,6.3,,
CS(=O)(=O)N1CCC2(CC1)CC(C(=O)N1CCN(C3CCC3)CC1)C2,0.97,11,,Papp A→B [5]: 19 ×10⁻⁶ cm/s; half-life [6]: 0.4 h; fraction unbound [7]: 0.67; Vd [8]: 1.4 L/kg; CL (Rattus norvegicus [9]): 69.8 mL/min/kg; microsomal CLint [10]: 16 µL/min/mg; solubility thermodynamic [11]: > 500 µM; microsomal CLint [12]: 8.3 µL/min/mg
CC(C)N1CCCN(C(=O)C2CC3(CCN(C4CCOCC4)CC3)C2)CC1,-1.78,14,,
O=C(C1CC12CCC(C1CCCCC1)CC2)N1CCN(C2CCC2)CC1 (racemic),,,> 10000,solubility thermodynamic [11]: 1 µM
CC(C)N1CCN(C(=O)C2CC3(CCN(C4CCOCC4)CC3)C2)CC1,-0.74,1.7,0.3,Papp A→B [5]: 3.6 ×10⁻⁶ cm/s; half-life [13]: 11.7 h; microsomal CLint [10]: < 4 µL/min/mg; Vd [14]: 64 L/kg; solubility thermodynamic [11]: > 500 µM; CL (Rattus norvegicus [15]): 78 mL/min/kg; microsomal CLint [12]: < 4 µL/min/mg
O=C(C1CC12CCN(C1CCOCC1)CC2)N1CCN(C2CCCCC2)CC1 (racemic),0.74,12,26,
CC(C)N1CCCN(C(=O)C2CC3(CCN(C(=O)c4ccccc4)CC3)C2)CC1,1.63,12,,IC50 [3]: > 33000 nM
O=C(c1ccccc1)N1CCCC2(CCN(C(=O)N3CCCN(C4CCC4)CC3)C2)C1 (stereo unspecified),1.01,4,,
O=C(C1CC12CCN(C1CCOCC1)CC2)N1CCN(C2CCCCCC2)CC1 (racemic),,,65,
CC(C)N1CCN(C(=O)N2CCC3(CCN(C4CCOCC4)CC3)C2)CC1,-0.87,32,,IC50 [3]: > 33000 nM
O=C(C1CC12CCN(C1CCOCC1)CC2)N1CCN(C2CCC2)CC1 (racemic),0.24,3.6,1.3,Activity (Histamine H3 receptor [16]): Active; Papp A→B [5]: 3.9 ×10⁻⁶ cm/s; fraction unbound [17]: 0.8; fraction unbound [7]: 0.91; microsomal CLint [10]: < 4 µL/min/mg; solubility thermodynamic [11]: > 500 µM; microsomal CLint [12]: 29 µL/min/mg
O=C(C1CC12CCN(C1CCC1)CC2)N1CCN(C2CCOCC2)CC1 (racemic),,66,67,
O=C(C1CC12CCN(C1CCOCC1)CC2)N1CCCN(C2CCC2)CC1 (racemic),0.18,17,3,
O=C(N1CCCN(C2CCC2)CC1)N1CCC2(CCN(S(=O)(=O)c3ccccc3)CC2)C1,1.71,2.7,,IC50 [3]: > 33000 nM
CC(C)N1CCN(C(=O)[C@@H]2CC23CCN(C2CCOCC2)CC3)CC1,-0.35,87,16,
CC(C)N1CCN(C(=O)N2CC3(CCN(C4CCOCC4)CC3)C2)CC1,,900,97,
CC(C)N1CCN(C(=O)C2CC23CCN(C2CCOCC2)CC3)CC1 (racemic),,3.2,3,Papp A→B [5]: 5.4 ×10⁻⁶ cm/s; fraction unbound [17]: 0.69; fraction unbound [7]: 0.87; microsomal CLint [10]: 24 µL/min/mg; solubility thermodynamic [11]: > 500 µM; microsomal CLint [12]: < 4 µL/min/mg
O=C(C1CC12CCN(c1ccncc1)CC2)N1CCN(C2CCCCC2)CC1 (racemic),1.09,83,55,
